# STEP inh: STEP phosphatase inhibitors, primary screen, biochemical, fluorescence intensity, uHTS; inhibition, % at 20 µM; recombinant STEP, OMFP fluorogenic substrate; Tyrosine-protein phosphatase non-receptor type 5 (Homo sapiens), P54829; 0.25% of 360,000 active;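 active = inhibition at 20 µM, scaled per plate between control wells, above about 37%, limit read from the data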;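 note: 0% = DMSO with enzyme and substrate and 100% = substrate only without enzyme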
#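 medium = Bis-Tris buffer pH 6.0, 2.5 mM DTT, 0.005% Tween 20 | test system = STEP (striatal-enriched tyrosine phosphatase) enzyme, cell-free | measure = normalized % inhibition | compound dosing = 20 µM, 1% DMSO | also added = 25 µM OMFP | schedule = reaction 20 min, ambient temperature | measured by = fluorescence read at 480 nm ex / 540 nm em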
# LMPTP inh: LMPTP phosphatase inhibitors, primary screen, biochemical, fluorescence intensity, uHTS; recombinant LMPTP-A, OMFP fluorogenic substrate; inhibition, % at 20 µM; 0.22% of 360,000 active; AID 651560, 2012;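 active = compounds that cut the enzyme signal by at least half of the control window in the single-dose screen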;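 note: plate controls were DMSO wells with enzyme plus substrate for no effect and substrate without enzyme for full effect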
# Target sequence (P24666 whole entry, looked up): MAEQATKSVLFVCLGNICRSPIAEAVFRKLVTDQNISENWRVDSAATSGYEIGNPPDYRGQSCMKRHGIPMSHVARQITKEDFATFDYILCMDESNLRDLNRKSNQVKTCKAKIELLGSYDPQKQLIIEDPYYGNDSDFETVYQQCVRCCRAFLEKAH
#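 material = LMPTP-A | quantity = 0.625 nM enzyme | reagent = OMFP substrate, 400 µM final | buffer or medium = Bis-Tris pH 6.0, DTT, detergent | detection = endpoint fluorescence intensity from OMFP dephosphorylation | dosing = single 20 µM dose | read-out basis = % inhibition relative to no-enzyme and uninhibited control wells | control set = no-enzyme and uninhibited controls | timing = 50 min at room temperature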
# SUMO1-SIM PPI: modulators of SUMO1 protein-protein interactions, primary screen, biochemical, uHTS. inhibition, % at 20 µM. 0.33% of 360,000 active. SUMO1 binding to a labelled peptide, TR-FRET, 1 h; in the data active = inhibition above about 37%
# Target sequence (P63165 whole entry, looked up): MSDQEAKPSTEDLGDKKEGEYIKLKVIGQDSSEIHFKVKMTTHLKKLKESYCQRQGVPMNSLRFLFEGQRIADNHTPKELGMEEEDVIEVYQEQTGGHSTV
# Scp-1 inhibitor: Scp-1 phosphatase inhibitors, primary screen, biochemical, colorimetric, uHTS | Carboxy-terminal domain RNA polymerase II polypeptide A small phosphatase 1 (Homo … | Recombinant Scp1, phosphopeptide, malachite green phosphate absorbance | inhibition, % at 20 µM | 0.88% of 340,000 active;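 active = inhibition above about 50% at 20 µM, limit read from the data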;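 note: plate controls were DMSO wells with enzyme for no effect and wells lacking enzyme for full effect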
# Target sequence (Q9GZU7 76-261 limits assumed): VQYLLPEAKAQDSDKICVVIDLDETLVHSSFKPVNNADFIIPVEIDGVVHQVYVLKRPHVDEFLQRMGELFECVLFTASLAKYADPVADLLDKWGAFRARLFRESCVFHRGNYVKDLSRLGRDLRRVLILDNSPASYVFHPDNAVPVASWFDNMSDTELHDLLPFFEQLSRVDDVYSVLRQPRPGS
#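 Incubation: 45 min enzyme reaction at room temperature / System: truncated SCP-1 phosphatase (76-261aa) / Reagent: Phospho 17-mer peptide substrate / Buffer or medium: Acidic Tris acetate buffer with magnesium and detergent / Signal: absorbance at 630 nm / Doses: one concentration, 20 µM, with 1.0% DMSO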
# Pemphigus Ab inh: inhibitors of pemphigus antibody binding to DSG3, primary screen, biochemical, bead-based, flow cytometry, scFv-GFP | Desmoglein-3 (Homo sapiens), P32926 | DSG3-coupled beads, scFv-anti-DSG3-GFP binding; stronger effect = lower value | binding (percent of control), % at 10 µM | 0.48% of 310,000 active | AID 588358, 2011;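 active = binding more than 3 SD below its plate's average and above zero; inconclusive = below that plate limit but binding exactly zero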;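 note: hits lower antibody fragment binding to DSG3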
# Active calls of the source: *; i = inactive; ? = inconclusive; / = no result shown. Sampled rows, rich in hits. Any-hit rate of the full collection: about 1.7%.
SMILES,STEP inh,LMPTP inh,SUMO1-SIM PPI,Scp-1 inhibitor,Pemphigus Ab inh
O=C(O)/C=C/C(=O)Nc1cccc2cccnc12,-2,-2,-6,-4,88
Cc1cc(=O)oc2cc(OCC(=O)c3ccc4c(c3)NC(=O)CO4)ccc12,2,39,42*,3,88
O=C(Nc1c2c(nn1-c1ccc(Cl)cc1)CS(=O)(=O)C2)C1CC1,-1,1,-3,-5,102
COc1ccc(CCNC(=O)C2CCCN(S(=O)(=O)N3CCCCCC3)C2)cc1OC (stereo not given),-4,1,2,-4,102
COc1cc(N2C(=O)C=CC2=O)c(OC)cc1Cl,2,0,7,2,114
O=C(c1ccc(Cl)c([N+](=O)[O-])c1)N1CCN(S(=O)(=O)c2ccc(Cl)cc2)CC1,-2,0,-13,-11,/
Cc1nc(N)nc(N)c1CCCc1ccc(Cl)c(Cl)c1,0,64*,-3,-7,111
COCCSc1nnc(NC(=O)c2ccc(NC(=O)C(C)C)cc2)s1,-3,0,2,-8,95
Cc1ccc2c(c1)c(/C=C/c1cc[n+](C)cc1)c(C)n2C,-19,13,-269,54*,517
CCCCn1nc(NC(=O)COC)c2cc3ccc(C)cc3nc21,-6,2,-6,52*,90
COC(=O)c1ccccc1S(=O)(=O)N1CCC(C(=O)OCC(=O)c2ccccc2OC)CC1,0,1,0,-18,95
CC(C)NC(=O)Nc1ccc2c(c1)C(=O)N([C@H](C)CO)C[C@H](C)[C@@H](CN(C)C(=O)Nc1ccccc1)O2,1,0,7,-6,100
O=C(O)COc1ccc(/C=N/NC(=O)c2ccc(-c3csc(Nc4ccc(Cl)cc4)n3)cc2)cc1,93*,92*,121*,100*,31*
O=C(CSc1nnc(-c2ccco2)o1)c1ccccc1,5,1,1,-2,99
Oc1ccc2ccccc2c1/C=N/Nc1ccccc1,52*,0,-3,-17,94
COC(=O)[C@]1(Cc2ccccc2)N[C@H](CN(C)C(=O)COc2ccccc2)[C@@H]2C(=O)N(C)C(=O)[C@@H]21,2,-1,4,-8,86
O=C(CCNS(=O)(=O)c1ccc(Br)cc1)NCCc1ccccc1,0,-1,-1,-5,101
COC(=O)c1ccc(NC(=O)c2cc(-c3ccccn3)nc3ccccc23)cc1,-3,0,1,5,4.9*
O=c1[nH]c2cc(Cl)ccc2n1-c1ccccc1,-7,2,40*,-13,111
O=C(CSc1nc2nn(-c3ccccc3)c(=O)c-2c2n1CCCCC2)Nc1ccc(F)c(F)c1,2,3,-15,-12,-12*
O=C(COc1ccc2c(-c3ccccc3)cc(=O)oc2c1)Nc1ccc(CCO)cc1,3,66*,-7,-2,98
CCOc1cc(/C=N/NC(=O)c2ccc(-c3csc(Nc4ccc(C)cc4)n3)cc2)ccc1OCC(=O)O,84*,92*,19,66*,/
COc1ccc(CNC(=O)CCc2nc3cc(S(=O)(=O)N(C)C)ccc3n2C)cc1OC,-2,0,0,-3,106
COc1ccc2c(Cl)c(C(=O)N/N=C/c3ccncc3)sc2c1,2,49,-4,1,115
O=C(CSc1n[nH]c(-c2ccco2)n1)Nc1ccccc1Cl,-2,-2,1,-1,43*
SMILES,STEP inh,LMPTP inh,SUMO1-SIM PPI,Scp-1 inhibitor,Pemphigus Ab inh
COc1cc(C(C(=O)NC2CCCCC2)N(CCN2CCOCC2)C(=O)C2COc3ccccc3O2)cc(OC)c1OC (stereo not given),-2,1,-3,-2,99
COc1ccc(C(=O)C2CCN(C(=S)NCCc3ccc(OC)c(OC)c3)CC2)cc1,2,1,-2,-4,-9.4*
CCOc1ccc(C(=O)NCC(=O)NC(C)c2ccc(-n3ccnc3)cc2)cc1OCC (stereo not given),-2,-1,45*,-2,101
Cc1nc(N)nc(N)c1-c1ccc(Cl)c(Cl)c1,2,57*,-3,-5,262
COc1cccc(/C=N/NC(=O)C(=O)N/N=C/c2cccc(OC)c2O)c1O,1,1,1,-8,/
Cc1ccc(C(=O)OCC(=O)Nc2cccc(S(=O)(=O)NC3=NCCCCC3)c2)c(C)c1,-1,1,3,4,74*
Cc1cccc(Nc2cc(C)c3c(O)cccc3n2)c1C,5,69*,-4,-12,109
CCOC(=O)c1c(NC(=O)CSc2nnc(C)c(=O)[nH]2)sc(C)c1-c1ccc(C)cc1,3,2,38*,-5,95
COc1ccc2cc3c(N)nn(C(=O)c4ccccc4Cl)c3nc2c1,4,2,-16,3,101
C/C(=C\C(=O)c1ccc(Br)cc1)Nc1ccc(Cl)cc1,1,-2,-4,-1,78*
Cc1sc2cc3c(c(C(=O)c4ccccc4)[n+]2c1C)-c1cccc2cccc-3c12,/,/,/,14,/
C#CCn1c2ccccc2c2nc3ccccc3nc21,4,0,-6,-3,82*
O=C1COc2ccc(C(=O)COC(=O)CCSc3ccccc3)cc2N1,2,5,-3,-6,73*
Nc1ccc2ccc(O)cc2c1,-2,6,24,33,93
COc1ccc(S(=O)(=O)N2CN3CCN(C3)C2)cc1OC,0,-10,-5,-7,93
CCCc1c(C)[nH]c2ccc(C(=O)O)cc2c1=S,4,9,96*,39,97
COc1ccccc1C(=O)N1CCCC(C)(C(=O)NS(=O)(=O)C2CC2)C1 (stereo not given),0,-2,1,/,/
CC(=O)c1sc(-c2ccccc2)cc1NS(=O)(=O)c1ccccc1,1,-2,5,21,75*
O=C(O)CCN1C(=O)/C(=C2\C(=O)N(Cc3ccccc3Cl)c3ccccc32)SC1=S,98*,80*,30,/,93
O=C(NCCCO)c1ccc2nc(-c3ccco3)c(-c3ccco3)nc2c1,8,0,45*,22,36*
COc1ccc(OC)c(C=NNC(=O)NN=Cc2cc(OC)ccc2OC)c1,4,3,0,/,102
COc1cccc(OC)c1C(=O)NCc1ccco1,0,-1,2,/,103
COc1cc(/C=C/CNC[C@H]2O[C@@H](n3cnc4c(N)ncnc43)[C@H](O)[C@@H]2O)ccc1O,2,-1,-2,/,/
N#Cc1ccc(COC(=O)c2ccc(N3CCCC3)c([N+](=O)[O-])c2)cc1,1,3,-6,-7,114
